Results taken from ChEMBL document CHEMBL5390255, “Expanding the squaramide library as mycobacterial ATP synthase inhibitors: Innovative synthetic pathway and biological evaluation” (Bioorg Med Chem, 2023).
In brackets after ≈: the same amount, converted by molar mass. Activity calls are given as the source filed them. The rule behind the calls is not given here.

Assays:
Assay type in all cases: functional
[1] = test system: Mycobacterium tuberculosis; test: Induction of drug resistance in Mycobacterium tuberculosis H37Ra at 10 to 16 fold MIC; details: time 4-5 weeks
Procedure, shortened: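 Exponential-phase H37Ra, about 10⁷ bacteria, plated on 7H11 agar with compound at 10x and 16x MIC. Incubated 4–5 weeks at 37 °C. Frequency calculated as mutant colonies divided by total cells plated. Clones confirmed by PCR and Sanger sequencing of atp genes and rv0678.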

[2] = test system: Mycobacterium tuberculosis; test: Antibacterial activity against Bedaquiline- sensitive Mycobacterium tuberculosis H37Ra harboring atpB.K179N_01 mutant incubated for 7 days by resazurin staining based microtiter assay; details: time 7 day
Procedure, shortened: (§1)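 Resazurin microtiter assay on H37Ra atpB K179N mutants and wild type, using exponential cultures diluted to OD 0.02. 3-fold serial dilution from 10 µM (0.002–10 µM), in triplicate. After 7 days, 0.02% resazurin added for 24 h, then fluorescence read (ex 530/em 590 nm). MIC taken from four-parameter variable-slope nonlinear regression.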

[3] = test system: Mycobacterium tuberculosis; test: Antibacterial activity against Bedaquiline- sensitive Mycobacterium tuberculosis H37Ra harboring atpB.K179N_02 mutant incubated for 7 days by resazurin staining based microtiter assay; details: time 7 day; procedure, shortened: as §1

Which Activity [1] does the source give for `O=c1c(NCc2ccccn2)c(-c2ccc(N3CCCCC3)cc2)c1=O` here?
Its Activity is “Active”.

How did the Activity [1] turn out when `COc1ccc(-c2c(NCc3ccccn3)c(=O)c2=O)cc1` was run?
Its Activity is “Active”.

How did the MIC [2] turn out when `COc1nc2ccc(Br)cc2cc1[C@@H](c1ccccc1)[C@@](O)(CCN(C)C)c1cccc2ccccc12` [BEDAQUILINE] was run?
Its MIC is 0.11 µM (≈ 0.0611 µg/mL).

What about the MIC [3] of the same molecule?
The MIC was 0.12 µM (≈ 0.0667 µg/mL).
